Measurements: ChEMBL document CHEMBL1141660, “Synthesis and antimycobacterial evaluation of substituted pyrazinecarboxamides” (Eur J Med Chem, 2008)
≈ marks a conversion by molar mass, not a printed value.

What was measured:
[1] = Inhibition of photosynthetic electron transport in Spinacia oleracea chloroplasts assessed as photoreduction of 2,6-dicholorophenol-indophenol measured by decrease in oxygen evolution rate; type: functional
Summary of the method: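 Chloroplast suspension (chlorophyll 30 mg/L) in 0.02 mol/L phosphate buffer, pH 7.2, with 0.4 mol/L sucrose, 0.005 mol/L MgCl2 and 0.015 mol/L NaCl. Samples were lit by a halogen lamp (~100 W/m², 10 cm, 4-cm water filter) at 22 °C. Electron transport was followed as DCPIP photoreduction. IC50 is the molar concentration halving oxygen evolution versus the untreated control.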

[2] = test system: Mycobacterium tuberculosis; experiment: Antimicrobial activity against Mycobacterium tuberculosis H37Rv ATCC 27294 at 6.25 ug/mL by microplate alamar blue assay; type: functional
[3] = test system: Chlorella vulgaris; experiment: Antialagal activity against Chlorella vulgaris Beji assessed as reduction in chlorophyll content after 7 days at 0.83 to 100 umol/L; type: functional; set-up: scale not given: the % may be the effect or the level left
Summary of the method: (§1)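 Chlorella cultures with compound added from DMSO (final ≤0.25%), against controls carrying the same DMSO level. Chlorophyll content was read relative to the control. Results are given either as IC50 (concentration giving a 50% drop in chlorophyll) or as percent of control across the 0.83–100 concentration range, with S.D.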

[4] = test system: Vero; experiment: Cytotoxicity against african green monkey Vero cells after 72 hrs by MTT assay; type: cell-based; settings: Chlorocebus sabaeus
Summary of the method: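 Secondary screen in VERO cells. Viability was read with the CellTiter 96 non-radioactive cell proliferation assay.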

[5] = Selectivity index, ratio of MIC Mycobacterium tuberculosis H37Rv ATCC 27294 to IC50 for african green monkey Vero cells; type: functional
[6] = test system: Mycobacterium tuberculosis; experiment: Antimicrobial activity against Mycobacterium tuberculosis H37Rv ATCC 27294 by microplate alamar blue assay; type: functional
[7] = test system: Chlorella vulgaris; experiment: Antialagal activity against Chlorella vulgaris Beji assessed as reduction in chlorophyll content after 7 days; type: functional, organism-based; settings: 168 h; summary of the method: as §1
[8] = test system: Trichophyton mentagrophytes; experiment: Antifungal activity against Trichophyton mentagrophytes after 72 hrs; type: functional
[9] = test system: Trichophyton mentagrophytes; experiment: Antifungal activity against Trichophyton mentagrophytes after 120 hrs; type: functional

SMILES	IC50 [1] [µM]	inhibition at 6.25 µg/mL [2] [%]	Activity [3] [%]	IC50 [4] [µg/mL]	Ratio [5]	MIC [6] [µg/mL]	IC50 [7] [µM]	MIC [8] [µM]	MIC [9] [µM]
O=C(Nc1ccc(F)cc1)c1cnccn1	480	0	89.9						
CC(C)(C)c1ncc(C(=O)Nc2cccc(C(F)(F)F)c2)nc1Cl	173	95	90.1	> 10	>3.2	3.13 (≈ 8.75 µM)			
Cc1ccc(NC(=O)c2cnc(C(C)(C)C)c(Cl)n2)cc1	73	0	92.9						
O=C(Nc1ccc(F)cc1)c1cncc(Cl)n1	384	44					32.3		
Cc1ccc(NC(=O)c2cnccn2)cc1	1480	86					70.9		
O=C(Nc1cc(O)ccc1Cl)c1cncc(Cl)n1	624	15	103						
O=C(Nc1cccc(C(F)(F)F)c1)c1cncc(Cl)n1	229	77					12.1		
CC(C)(C)c1cnc(C(=O)Nc2cccc(C(F)(F)F)c2)cn1	283	23	85.2					62.5 (≈ 20.2 µg/mL)	62.5 (≈ 20.2 µg/mL)
CC(C)(C)c1cnc(C(=O)Nc2ccccc2C(F)(F)F)cn1	55	7					32.9		
Cc1ccc(NC(=O)c2cnc(C(C)(C)C)cn2)cc1	164	61	91.8						
Cc1ccc(NC(=O)c2cncc(Cl)n2)cc1	1520	71					37.4		
NC(=O)c1cnccn1 [PYRAZINAMIDE]						12.5 (≈ 102 µM)			
CC(C)(C)c1cnc(C(=O)Nc2ccc(F)cc2)cn1	524	25	94.5						
CC(C)(C)c1ncc(C(=O)Nc2ccccc2C(F)(F)F)nc1Cl	205	6	94.4						
CC(C)(C)c1ncc(C(=O)Nc2ccc(F)cc2)nc1Cl	103	15	101.6						
O=C(Nc1cc(O)ccc1Cl)c1cnccn1	722	0	97.1						
O=C(Nc1cccc(C(F)(F)F)c1)c1cnccn1	130	99	91.5	> 62.5	>10	6.25 (≈ 23.4 µM)			
O=C(Nc1ccccc1C(F)(F)F)c1cnccn1	376	31	91.7						
CC(C)(C)c1cnc(C(=O)Nc2cc(O)ccc2Cl)cn1		0	122						
CN(C)C(=O)Nc1ccc(Cl)c(Cl)c1 [DCMU]	1.9						7.3		
O=C(Nc1ccccc1C(F)(F)F)c1cncc(Cl)n1	557	26	87.8						
CC(C)(C)c1ncc(C(=O)Nc2cc(O)ccc2Cl)nc1Cl	625	0	98						
